Source: ChEMBL document CHEMBL1782042, “Efficient microwave-assisted synthesis and antitumor activity of novel 4,4'-methylenebis[2-(3-aryl-4,5-dihydro-1H-pyrazol-5-yl)phenols]” (Eur J Med Chem, 2011)

Tests used:
MDA-MB-435 = experiment: Cytotoxicity against human MDA-MB-435 cells; type: cell-based
Outline: (§1)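 NCI 60 human tumour cell line screen, second stage at five concentrations (100, 10, 1.0, 0.1 and 0.01 μM). Continuous drug exposure for 48 h, with cell growth estimated by sulforhodamine B protein staining. GI50 is the drug concentration giving a 50% reduction in net protein increase relative to control cells over the incubation.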

SNB-75 = experiment: Cytotoxicity against human SNB75 cells; type: cell-based
Outline: (§2)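 NCI 60 human tumour cell line screen; five concentration levels (100, 10, 1.0, 0.1 and 0.01 μM), 48 h continuous drug exposure. Cell growth estimated by sulforhodamine B (SRB) protein staining. GI50 taken as the drug concentration giving a 50% reduction in net protein increase relative to control cells over the incubation.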

SW-620 [1] = experiment: Anticancer activity against human SW620 cells after 48 hrs by sulforhodamine B assay; type: functional; conditions: SW-620, 48 h
Outline: (§3)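 NCI 60-cell-line screen, second stage. Five concentration levels (100, 10, 1.0, 0.1 and 0.01 μM), 48 h continuous drug exposure. Cell growth was estimated by sulforhodamine B protein staining. GI50 is the concentration giving a 50% reduction in net protein increase relative to control cells over the drug incubation. Compounds entered this stage after an earlier single-dose screen.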

SF-268 = experiment: Anticancer activity against human SF268 cells after 48 hrs by sulforhodamine B assay; type: functional; conditions: SF-268, 48 h
Outline: (§4)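 NCI 60-cell-line in vitro screen, second stage: five concentration levels (100, 10, 1.0, 0.1 and 0.01 μM) with 48 h continuous drug exposure. Cell growth was estimated by sulforhodamine B protein staining. GI50 is the drug concentration that gives a 50% reduction in net protein increase relative to control cells over the incubation.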

SW-620 [2] = experiment: Cytotoxicity against human SW620 cells; type: cell-based; outline: as §2
OVCAR-4 = experiment: Anticancer activity against human OVCAR4 cells after 48 hrs by sulforhodamine B assay; type: functional; conditions: OVCAR-4, 48 h; outline: as §4
NCI-H460 = experiment: Anticancer activity against human NCI-H460 cells after 48 hrs by sulforhodamine B assay; type: functional; conditions: NCI-H460, 48 h; outline: as §4
NCI/ADR-RES = experiment: Cytotoxicity against human NCI/ADR-RES cells; type: cell-based; outline: as §1
UACC-62 [3] = experiment: Anticancer activity against human UACC62 cells after 48 hrs by sulforhodamine B assay; type: functional; conditions: UACC-62, 48 h; outline: as §3
UACC-62 [4] = experiment: Cytotoxicity against human UACC62 cells; type: cell-based; outline: as §2
HOP-62 = experiment: Cytotoxicity against human HOP62 cells; type: cell-based; outline: as §1
MDA-MB-231 = experiment: Cytotoxicity against human MDA-MB-231 cells; type: cell-based; outline: as §1

Oc1ccc(Cc2ccc(O)c(C3CC(c4ccc(Cl)cc4)=NN3)c2)cc1C1CC(c2ccc(Cl)cc2)=NN1 (configuration not stated)
LC50 (MDA-MB-435): > 100 µM | LC50 (SNB-75): > 100 µM | GI50 (SW-620 [1]): 3.29 µM | GI50 (SF-268): 3.22 µM | LC50 (SW-620 [2]): > 100 µM | GI50 (OVCAR-4): 3.54 µM | GI50 (NCI-H460): 2.15 µM | LC50 (NCI/ADR-RES): > 100 µM | GI50 (UACC-62 [3]): 3.16 µM | LC50 (UACC-62 [4]): 43.6 µM | LC50 (HOP-62): > 100 µM | LC50 (MDA-MB-231): > 100 µM
